Measured values taken from ChEMBL document CHEMBL4371052, “Diarylcarbonates are a new class of deubiquitinating enzyme inhibitor” (Bioorg Med Chem Lett, 2019).
Calls of active or inactive are those of the source. The rule behind the calls is not given here.

Experiments:
[1] = target: Ubiquitin carboxyl-terminal hydrolase 17-like protein 24 (Homo sapiens) (UniProt Q0WX57); test: Inhibition of USP17 in HEK293T cell lysates at 25 uM using HA-tagged vinyl-sulfone as substrate preincubated for 19 to 60 mins followed by substrate addition and measured after 19 to 25 mins by Western blot analysis; type: subcellular; details: Lysate
Chain of Ubiquitin carboxyl-terminal hydrolase 17-like protein 24 (Homo sapiens) (Q0WX57 whole entry): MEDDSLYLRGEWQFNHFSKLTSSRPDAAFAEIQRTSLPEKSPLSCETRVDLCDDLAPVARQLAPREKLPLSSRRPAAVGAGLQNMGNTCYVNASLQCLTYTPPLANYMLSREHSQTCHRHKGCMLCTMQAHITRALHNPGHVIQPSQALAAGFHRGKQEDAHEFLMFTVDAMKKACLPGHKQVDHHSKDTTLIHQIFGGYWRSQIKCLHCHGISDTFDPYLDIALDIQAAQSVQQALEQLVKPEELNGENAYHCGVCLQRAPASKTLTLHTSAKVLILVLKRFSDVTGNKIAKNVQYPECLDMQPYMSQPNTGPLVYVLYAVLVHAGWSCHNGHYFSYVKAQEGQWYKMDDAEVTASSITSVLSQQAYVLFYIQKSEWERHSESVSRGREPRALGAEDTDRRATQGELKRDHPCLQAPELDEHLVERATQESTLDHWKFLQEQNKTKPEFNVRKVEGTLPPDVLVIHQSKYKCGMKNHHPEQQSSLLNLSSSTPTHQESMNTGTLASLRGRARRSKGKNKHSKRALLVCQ

[2] = target: Ubiquitin carboxyl-terminal hydrolase 9X (Homo sapiens) (UniProt Q93008); test: Inhibition of USP9x in human K562 cells assessed as decrease in Bcr-Abl expression at 50 uM measured after 2 hrs by Western blot analysis; type: cell-based
Chain of Ubiquitin carboxyl-terminal hydrolase 9X (Homo sapiens) (Q93008 whole entry): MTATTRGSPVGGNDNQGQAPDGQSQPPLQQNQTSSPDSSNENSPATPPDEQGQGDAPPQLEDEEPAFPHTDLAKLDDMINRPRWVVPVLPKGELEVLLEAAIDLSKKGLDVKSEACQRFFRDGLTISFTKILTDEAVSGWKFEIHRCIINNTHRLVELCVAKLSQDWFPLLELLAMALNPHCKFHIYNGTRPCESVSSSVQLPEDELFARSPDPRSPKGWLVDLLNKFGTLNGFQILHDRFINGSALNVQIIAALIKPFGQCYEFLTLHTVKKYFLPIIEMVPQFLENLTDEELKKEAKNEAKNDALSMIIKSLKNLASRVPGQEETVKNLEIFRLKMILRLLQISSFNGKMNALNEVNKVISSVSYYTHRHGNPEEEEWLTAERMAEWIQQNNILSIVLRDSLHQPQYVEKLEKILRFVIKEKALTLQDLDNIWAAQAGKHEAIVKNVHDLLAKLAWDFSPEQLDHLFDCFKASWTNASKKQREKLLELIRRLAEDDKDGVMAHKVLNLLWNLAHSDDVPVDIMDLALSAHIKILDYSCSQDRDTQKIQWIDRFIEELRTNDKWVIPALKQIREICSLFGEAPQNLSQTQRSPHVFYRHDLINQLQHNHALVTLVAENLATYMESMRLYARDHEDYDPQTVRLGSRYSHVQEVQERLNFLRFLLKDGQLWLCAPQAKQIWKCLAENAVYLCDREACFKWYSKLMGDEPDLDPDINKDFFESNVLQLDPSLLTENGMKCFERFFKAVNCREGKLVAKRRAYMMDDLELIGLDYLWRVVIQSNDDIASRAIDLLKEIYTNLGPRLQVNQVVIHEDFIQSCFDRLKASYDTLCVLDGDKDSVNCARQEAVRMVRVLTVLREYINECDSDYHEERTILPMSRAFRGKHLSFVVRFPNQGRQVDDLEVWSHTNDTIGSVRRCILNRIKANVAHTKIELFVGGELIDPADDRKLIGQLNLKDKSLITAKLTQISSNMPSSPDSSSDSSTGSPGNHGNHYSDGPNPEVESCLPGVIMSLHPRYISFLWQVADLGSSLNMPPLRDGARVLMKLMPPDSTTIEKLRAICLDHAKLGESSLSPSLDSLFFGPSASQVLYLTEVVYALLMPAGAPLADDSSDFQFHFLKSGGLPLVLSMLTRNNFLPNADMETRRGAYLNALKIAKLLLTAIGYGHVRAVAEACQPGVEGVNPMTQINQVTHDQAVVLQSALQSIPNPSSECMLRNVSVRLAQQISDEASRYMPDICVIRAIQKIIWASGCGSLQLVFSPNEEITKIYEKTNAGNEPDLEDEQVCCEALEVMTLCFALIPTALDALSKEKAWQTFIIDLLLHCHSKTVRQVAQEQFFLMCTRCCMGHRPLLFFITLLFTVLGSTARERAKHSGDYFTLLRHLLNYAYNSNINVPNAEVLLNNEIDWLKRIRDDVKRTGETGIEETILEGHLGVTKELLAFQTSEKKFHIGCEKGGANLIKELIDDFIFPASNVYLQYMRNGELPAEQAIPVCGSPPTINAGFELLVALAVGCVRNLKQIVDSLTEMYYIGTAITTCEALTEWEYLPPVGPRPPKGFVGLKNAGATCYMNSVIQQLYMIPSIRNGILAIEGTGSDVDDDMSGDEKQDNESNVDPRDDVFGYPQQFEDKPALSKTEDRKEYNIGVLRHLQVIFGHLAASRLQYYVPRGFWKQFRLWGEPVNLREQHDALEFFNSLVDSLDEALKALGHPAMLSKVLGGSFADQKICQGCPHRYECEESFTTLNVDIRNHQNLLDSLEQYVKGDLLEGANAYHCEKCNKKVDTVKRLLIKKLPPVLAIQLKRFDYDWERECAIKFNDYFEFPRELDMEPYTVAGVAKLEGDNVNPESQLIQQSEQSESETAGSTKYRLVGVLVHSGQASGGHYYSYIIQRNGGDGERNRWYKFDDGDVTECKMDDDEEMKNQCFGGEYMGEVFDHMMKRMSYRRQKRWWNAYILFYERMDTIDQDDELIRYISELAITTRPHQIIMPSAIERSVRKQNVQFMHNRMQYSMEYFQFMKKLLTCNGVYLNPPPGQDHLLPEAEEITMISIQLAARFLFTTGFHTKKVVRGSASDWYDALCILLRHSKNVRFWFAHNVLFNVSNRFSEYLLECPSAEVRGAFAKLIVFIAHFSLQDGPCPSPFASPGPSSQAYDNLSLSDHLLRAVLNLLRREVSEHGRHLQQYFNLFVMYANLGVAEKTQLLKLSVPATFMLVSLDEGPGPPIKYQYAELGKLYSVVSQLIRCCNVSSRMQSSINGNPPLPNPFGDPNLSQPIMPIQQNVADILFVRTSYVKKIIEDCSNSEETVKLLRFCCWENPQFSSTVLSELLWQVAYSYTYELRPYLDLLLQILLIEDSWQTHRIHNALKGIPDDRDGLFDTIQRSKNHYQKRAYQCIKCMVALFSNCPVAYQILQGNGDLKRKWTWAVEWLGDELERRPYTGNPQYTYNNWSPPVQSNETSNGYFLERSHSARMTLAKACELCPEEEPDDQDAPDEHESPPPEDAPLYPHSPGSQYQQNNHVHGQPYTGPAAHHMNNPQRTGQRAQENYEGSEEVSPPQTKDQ
Outline: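 K562 cells treated with 50 μM compound for 2 h. Lysates were sonicated in SDS, and Bcr-Abl was immunoblotted with anti-Abl antibody.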

[3] = target: T1, Ubiquitin carboxyl-terminal hydrolase 8 (Homo sapiens) (UniProt P40818); test: Inhibition of USP8 in HEK293T cell lysates at 25 uM using HA-tagged vinyl-sulfone as substrate measured after 2 to 30 mins by Western blot analysis; type: subcellular; details: Lysate
T1 sequence (whole entry): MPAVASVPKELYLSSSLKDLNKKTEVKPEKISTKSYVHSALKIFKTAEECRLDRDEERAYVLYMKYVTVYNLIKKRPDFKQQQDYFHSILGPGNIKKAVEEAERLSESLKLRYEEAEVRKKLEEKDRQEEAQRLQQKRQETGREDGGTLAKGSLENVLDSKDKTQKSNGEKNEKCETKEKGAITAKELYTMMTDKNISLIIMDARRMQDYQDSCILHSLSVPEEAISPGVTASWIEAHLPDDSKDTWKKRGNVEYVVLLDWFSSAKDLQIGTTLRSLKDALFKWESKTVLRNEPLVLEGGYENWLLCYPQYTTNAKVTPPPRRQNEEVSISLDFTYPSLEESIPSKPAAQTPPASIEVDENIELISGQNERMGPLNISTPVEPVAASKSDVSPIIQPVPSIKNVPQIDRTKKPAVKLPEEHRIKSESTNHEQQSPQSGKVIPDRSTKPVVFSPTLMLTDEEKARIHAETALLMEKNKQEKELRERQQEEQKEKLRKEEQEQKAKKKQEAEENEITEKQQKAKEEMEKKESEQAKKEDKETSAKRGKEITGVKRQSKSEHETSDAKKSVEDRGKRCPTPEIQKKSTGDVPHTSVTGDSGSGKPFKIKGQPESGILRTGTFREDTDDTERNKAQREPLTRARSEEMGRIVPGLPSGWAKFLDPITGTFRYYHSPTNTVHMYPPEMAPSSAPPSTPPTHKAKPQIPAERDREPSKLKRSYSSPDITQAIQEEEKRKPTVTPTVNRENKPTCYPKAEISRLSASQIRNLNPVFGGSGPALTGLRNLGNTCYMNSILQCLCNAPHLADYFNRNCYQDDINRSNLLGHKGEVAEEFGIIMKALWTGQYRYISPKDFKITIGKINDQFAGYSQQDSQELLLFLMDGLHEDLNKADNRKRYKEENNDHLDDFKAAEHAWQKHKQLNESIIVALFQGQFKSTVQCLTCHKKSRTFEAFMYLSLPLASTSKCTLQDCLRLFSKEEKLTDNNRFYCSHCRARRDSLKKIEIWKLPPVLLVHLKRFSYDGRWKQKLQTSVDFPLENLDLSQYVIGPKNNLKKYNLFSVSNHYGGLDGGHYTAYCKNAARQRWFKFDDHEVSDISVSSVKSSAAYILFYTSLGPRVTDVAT
Outline: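 HEK 293T lysate (1.5 mg/ml) given compound (25 μM) or DMSO at the same time as HA-Ub-VS (1.5 μM). Aliquots withdrawn over time were run on SDS-PAGE and immunoblotted for HA.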

[4] = target: Pancreatic elastase (Sus scrofa) (UniProt P08419+P00772); test: Inhibition of porcine pancreatic elastase; type: protein assay
[5] = system: K562; test: Cell cycle arrest in human K562 cells assessed as increase in accumulation at G1-phase after 24 hrs by propidium iodide staining based flow cytometry; type: functional
Outline: (§1)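 K562 cells exposed to compound for 24 h, then analysed for cell cycle by FACS. Sub-G1 cells were counted as apoptotic, with the G1 fraction reported separately.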

[6] = target: T2, Ubiquitin carboxyl-terminal hydrolase isozyme L3 (Homo sapiens) (UniProt P15374); test: Inhibition of UCHL3 in HEK293T cell lysates at 25 uM using HA-tagged vinyl-sulfone as substrate preincubated for 19 to 60 mins followed by substrate addition and measured after 19 to 25 mins by Western blot analysis; type: subcellular; details: Lysate
T2 sequence (whole entry): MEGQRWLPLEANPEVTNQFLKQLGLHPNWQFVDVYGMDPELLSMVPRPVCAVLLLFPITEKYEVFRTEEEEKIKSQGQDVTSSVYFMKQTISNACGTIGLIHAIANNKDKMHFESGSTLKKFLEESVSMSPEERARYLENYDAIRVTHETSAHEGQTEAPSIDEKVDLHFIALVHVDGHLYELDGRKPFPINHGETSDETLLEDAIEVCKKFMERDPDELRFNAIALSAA

[7] = target: Ubiquitin carboxyl-terminal hydrolase 9X (Homo sapiens) (UniProt Q93008); test: Inhibition of USP9x in HEK293T cell lysates assessed as enzyme recovery at 250 uM using HA-tagged vinyl-sulfone as substrate preincubated for 40 mins followed by 10-fold dilution and subsequent substrate addition measured up to 2 hrs by Western blot analysis; type: subcellular; details: Lysate
[8] = target: Ubiquitin carboxyl-terminal hydrolase 9X (Homo sapiens) (UniProt Q93008); test: Inhibition of USP9x in HEK293T cell lysates at 25 uM using HA-tagged vinyl-sulfone as substrate preincubated for 19 to 60 mins followed by substrate addition and measured after 19 to 25 mins by Western blot analysis; type: subcellular; details: Lysate
[9] = target: Ubiquitin carboxyl-terminal hydrolase 7 (Homo sapiens) (UniProt Q93009); test: Inhibition of USP7 in human MCF7 cells assessed as increase in p53 expression after 4 to 48 hrs by Western blot analysis; type: cell-based
Chain of Ubiquitin carboxyl-terminal hydrolase 7 (Homo sapiens) (Q93009 whole entry, looked up): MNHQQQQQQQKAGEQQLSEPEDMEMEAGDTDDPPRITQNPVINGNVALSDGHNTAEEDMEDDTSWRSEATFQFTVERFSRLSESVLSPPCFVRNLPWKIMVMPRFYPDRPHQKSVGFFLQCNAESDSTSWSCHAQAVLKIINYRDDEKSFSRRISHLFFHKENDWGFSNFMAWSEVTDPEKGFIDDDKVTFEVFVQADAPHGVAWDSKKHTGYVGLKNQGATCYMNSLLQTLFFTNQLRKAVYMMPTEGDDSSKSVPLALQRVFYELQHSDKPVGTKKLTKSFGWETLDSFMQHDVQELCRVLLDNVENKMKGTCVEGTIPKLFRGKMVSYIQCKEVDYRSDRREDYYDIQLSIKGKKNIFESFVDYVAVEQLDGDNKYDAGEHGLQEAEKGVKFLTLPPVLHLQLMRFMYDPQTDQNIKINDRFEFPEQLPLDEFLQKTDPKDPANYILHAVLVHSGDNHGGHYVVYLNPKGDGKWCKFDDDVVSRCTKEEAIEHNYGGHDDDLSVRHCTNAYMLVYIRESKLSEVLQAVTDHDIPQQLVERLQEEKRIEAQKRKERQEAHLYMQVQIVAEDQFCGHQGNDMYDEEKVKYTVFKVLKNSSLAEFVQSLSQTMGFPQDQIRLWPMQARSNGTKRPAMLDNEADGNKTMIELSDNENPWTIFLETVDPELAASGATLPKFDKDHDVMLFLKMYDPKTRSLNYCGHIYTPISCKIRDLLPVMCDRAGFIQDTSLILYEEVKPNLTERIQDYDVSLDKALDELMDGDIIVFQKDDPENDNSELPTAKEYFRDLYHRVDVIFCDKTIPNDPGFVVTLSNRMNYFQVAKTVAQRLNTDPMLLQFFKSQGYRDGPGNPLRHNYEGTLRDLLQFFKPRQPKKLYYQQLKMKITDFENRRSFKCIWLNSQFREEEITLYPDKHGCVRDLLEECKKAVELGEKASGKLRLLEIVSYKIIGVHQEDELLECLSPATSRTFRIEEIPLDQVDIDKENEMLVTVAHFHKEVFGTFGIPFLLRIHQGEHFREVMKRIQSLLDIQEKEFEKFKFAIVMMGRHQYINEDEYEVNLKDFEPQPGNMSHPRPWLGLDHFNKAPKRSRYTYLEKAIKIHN

[10] = target: Ubiquitin carboxyl-terminal hydrolase 7 (Homo sapiens) (UniProt Q93009); test: Inhibition of USP7 in HEK293T cell lysates assessed as ratio of HA-Ub-VS modified USP7 to total USP7 at 50 uM using HA-Ub vinyl-sulfone as substrate preincubated for 19 to 60 mins followed by substrate addition and measured after 19 to 25 mins by Western blot analysis (reference value: 0.5); type: subcellular; details: Lysate
Outline: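 HEK 293T lysate incubated with compound, then treated with HA-Ub-VS. Samples were run on SDS-PAGE and blotted with anti-USP7, and the probe-modified USP7 band was distinguished from unmodified USP7.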

[11] = system: K562; test: Cell cycle arrest in human K562 cells assessed as increase in accumulation at sub G1-phase after 24 hrs by propidium iodide staining based flow cytometry; type: functional; outline: as §1
[12] = target: Ubiquitin carboxyl-terminal hydrolase isozyme L1 (Homo sapiens) (UniProt P09936); test: Inhibition of UCHL1 in HEK293T cell lysates at 25 uM using HA-tagged vinyl-sulfone as substrate preincubated for 19 to 60 mins followed by substrate addition and measured after 19 to 25 mins by Western blot analysis; type: subcellular; details: Lysate
Chain of Ubiquitin carboxyl-terminal hydrolase isozyme L1 (Homo sapiens) (P09936 whole entry, looked up): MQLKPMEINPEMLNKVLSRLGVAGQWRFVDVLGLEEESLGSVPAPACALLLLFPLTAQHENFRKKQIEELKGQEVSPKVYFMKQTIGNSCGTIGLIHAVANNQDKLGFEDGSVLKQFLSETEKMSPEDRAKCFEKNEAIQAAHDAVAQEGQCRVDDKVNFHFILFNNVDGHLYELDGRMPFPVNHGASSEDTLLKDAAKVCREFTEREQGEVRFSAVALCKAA

[13] = target: Ubiquitin carboxyl-terminal hydrolase 9X (Homo sapiens) (UniProt Q93008); test: Inhibition of USP9x in human K562 cells assessed as decrease in Bcr-Abl expression at 50 uM measured after 4 hrs in presence of proteasome inhibitor bortezomib by Western blot analysis; type: cell-based
Outline: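 K562 cells treated with 50 μM compound with or without bortezomib (6 μM) for 4 h. Lysates were sonicated in SDS, and Bcr-Abl was measured by anti-Abl immunoblot with quantitation.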

inhibition [1]: Active | inhibition [2]: Active | inhibition [3]: inactive | inhibition [4]: inactive | inhibition [6]: inactive | inhibition [7]: inactive | inhibition [8]: Active | Activity [9]: Active | Ratio [10]: 0.4 | inhibition [12]: inactive | inhibition [13]: Active
Structure (SMILES): NCc1ccc(OC(=O)Oc2ccc3ccccc3c2)cc1
Activity [5]: Dose-dependent effect | Activity [11]: Dose-dependent effect
